According to paper PMC4504105 (Journal of Cancer, 2015):
One block for each molecule: values may come before it.

How the values were obtained:
[1] = test system: 26S proteasomes from PC-3M cells, trypsin-like (T-L) activity; assay: 26S proteasome activity assay, T-L; format: biochemical; conditions: 1h; for IC50: read-out: IC50 for T-L, 26S proteasomes, 37°C
[2] = test system: 26S proteasomes from PC-3M cells, chymotrypsin-like (CT-L) activity; assay: 26S proteasome activity assay, CT-L; format: biochemical; conditions: 1h; for IC50: read-out: IC50 for CT-L, 26S proteasomes, 37°C
PC-3M cell xenograft = assay: PC-3M xenograft tumor model; format: in vivo, Balb/c male nude mice; conditions: intraperitoneal, twice weekly, day 37
Procedure, shortened: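 Male Balb/c nude mice, 4-5 weeks, SPF. 3×10^6 PC-3M cells in PBS injected s.c. into the right flank. At about 0.2 cm3, randomised to 5 groups of 7: saline, reference inhibitor 1.25 mg/kg, test compound 1.25, 2.25 or 3.25 mg/kg. Dosed i.p. twice weekly, 11 times over 36 days. Volume = a×b²/2, measured before each dose; final measurement on day 37.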

[3] = target: T1, 26S proteasomes from PC-3M cells, post-glutamyl peptide hydrolase (PGPH) activity (Homo sapiens, UniProt P28072); assay: 26S proteasome activity assay, PGPH; format: biochemical; conditions: 1h
T1 sequence (P28072 35-239): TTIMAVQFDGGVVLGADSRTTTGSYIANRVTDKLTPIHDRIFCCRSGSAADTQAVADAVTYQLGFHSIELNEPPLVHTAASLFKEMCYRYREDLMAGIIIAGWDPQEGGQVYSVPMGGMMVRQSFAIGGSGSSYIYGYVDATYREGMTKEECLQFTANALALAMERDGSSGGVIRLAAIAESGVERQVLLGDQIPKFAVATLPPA

[4] = test system: proteasome β catalytic sites in PC-3M cells; assay: Proteasome activity profiling in intact cells; format: cell-based; conditions: 12.5-400 nM, 3 h
Procedure, shortened: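 PC-3M cells treated 3 h with test compound (12.5-400 nM), washed and harvested; proteasomes extracted as for the activity assay. Lysates labelled with Me4BodipyFL-Ahx3Leu3VS (5 μM) for 1 h at 37°C, boiled in sample buffer. 20 μg protein per lane on 12.5% SDS-PAGE, in-gel fluorescence scan. Band integrated optical density quantified; three independent experiments.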

[5] = test system: cell cycle proteins in PC-3M cell xenograft tumors; assay: Western blot analysis, xenograft tumor tissue; format: in vivo, Balb/c male nude mice; conditions: p<0.05
Procedure, shortened: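 Western blot on PC-3M xenograft tumours from mice dosed i.p. twice weekly. Tissue ground and lysed, whole protein on 10% SDS-PAGE, blotted to nitrocellulose, blocked with 5% milk. Primary antibodies against cyclin B1, p21, p27, wee 1 and others overnight at 4°C, then anti-mouse/anti-rabbit secondaries. ECL imaging; Student's t-test against control.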

HL-60 cells = assay: Cancer cell proliferation; format: cell-based; conditions: read-out: IC50, proliferation, 48 h
Procedure, shortened: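 HL-60 in RPMI 1640 with 10% FBS and penicillin/streptomycin at 37°C, 5% CO2. Seeded in 96-well format and exposed 48 h to a range of test compound concentrations, with a reference proteasome inhibitor run alongside. Survival by MTT. IC50 reported as mean ± SD over three independent experiments.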

Bel-7740 cells = assay: Cancer cell proliferation; format: cell-based; conditions: read-out: IC50, proliferation, 48 h
Procedure, shortened: (§1)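 PC-3M, […] or Bcap37 cells kept in RPMI 1640 with 10% FBS and 1% penicillin/streptomycin, 37°C, 5% CO2. In 96-well plates, treated 48 h with graded concentrations of test compound or of a reference proteasome inhibitor in parallel. Survival by sulforhodamine B staining. IC50 given as mean ± SD, three independent experiments.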

Viscera = format: in vivo, Balb/c male nude mice; conditions: all three doses (1.25, 2.25, 3.25 mg/kg), P>0.05
Procedure, shortened: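 Organ index from the PC-3M xenograft mice (male Balb/c nude; saline, reference inhibitor or test compound at 1.25, 2.25, 3.25 mg/kg i.p. twice weekly, 11 doses over 36 days). On day 37, body weight recorded, then mice killed; heart, liver, lung, brain, kidney and spleen excised and weighed. Group means ± SD compared with control by Student's t-test.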

PC-3M cells [6] = assay: Cell cycle assay; format: cell-based; conditions: 48 h
Bcap37 cells = assay: Cancer cell proliferation; format: cell-based; conditions: read-out: IC50, proliferation, 48 h
Procedure, shortened: as §1

[7] = test system: ubiquitinated and cell cycle proteins in PC-3M cells; assay: Western blot analysis, PC-3M cells; format: cell-based
Procedure, shortened: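 PC-3M cells exposed 48 h to a series of test compound concentrations (12.5-100 nM for cell-cycle proteins), then lysed. 10% SDS-PAGE, nitrocellulose, 5% milk block. Primary antibodies (ubiquitin, wee 1, cyclin B1, p27, p21, GAPDH) overnight at 4°C; anti-mouse/anti-rabbit secondaries; ECL detection. Three independent experiments; Student's t-test against control.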

PC-3M cells [8] = assay: Cancer cell proliferation; format: cell-based
Procedure, shortened: as §1

- IC50 [1]: 5350 ± 57 nM
- IC50 [2]: 71 ± 1 nM
Compound: CC(C)C[C@H](NC(=O)[C@H](Cc1ccccc1)NC(=O)c1cnccn1)B(O)O [PS341, reference compound]
- Tumor growth inhibition (final tumor volume) (PC-3M cell xenograft; 1.25 mg/kg): 49.6%

- IC50 [1]: 1240 ± 77 nM
- IC50 ([3]; read-out: IC50 for PGPH, 26S proteasomes, 37°C): 714 ± 44 nM
- PGPH activity inhibited ([3]; various YSY01A concentrations): 12-48%
- IC50 (HL-60 cells): 170 ± 9.9 nM
- IC50 [2]: 123 ± 18 nM
- IC50 (Bel-7740 cells): 286 ± 13.2 nM
- Impact on viscera index (body, heart, liver, brain, kidney, spleen and lung) (Viscera): slightly impacted
- IC50 (Bcap37 cells): 879 ± 18.2 nM
- IC50 (PC-3M cells [8]; read-out: IC50, proliferation, 48 h): 150 ± 9 nM
Compound: CC(C)C[C@H](NC(=O)[C@H](Cc1ccc2ccccc2c1)NC(=O)[C@H](CC(C)C)NC(=O)c1cnccn1)B(O)O [YSY01A, N-(2-Pyrazinecarbonyl)-L-leucine-L-(2-naphthyl)-alanine-L-leucine boronic acid]
- T-L activity inhibited ([1]; various YSY01A concentrations): 12-43%
- β5i, β2, β2i, β1 and β1i/β5 fluorgenic bands [4]: decreased
- Protein (cyclinB1, p21, p27, P-cdc2 (tyr15), wee 1) expression from tumor tissue [5]: enhanced
- CT-L activity inhibited ([2]; various YSY01A concentrations): 34-86%
- Increase of cells in the G2/M phase (PC-3M cells [6]; 50 nM): 14%
- Increase of cells in the G2/M phase (PC-3M cells [6]; 100 nM): 44%
- Protein (cyclinB1, p21, p27, P-cdc2 (tyr15), wee 1) expression ([7]; 12.5-100 nM, 48 h, p<0.05 versus control): increased
- Concentration causing ubiquitinated protein accumulation ([7]; 48h): 25 nM
- Inhibition efficacy relative to PS341 (PC-3M cells [8]; 48h): three times highter
- Tumor growth inhibition (final tumor volume) (PC-3M cell xenograft; 1.25 mg/kg): 45.7%
- Tumor growth inhibition (final tumor volume) (PC-3M cell xenograft; 2.25 mg/kg): 52.8%
- Tumor growth inhibition (final tumor volume) (PC-3M cell xenograft; 3.25 mg/kg): 60.1%
